Experimental data from different studies.
Compare with care: the assays were run in different laboratories.
BDKRB1: B1 bradykinin receptor (BDKRB1, Homo sapiens, UniProt P46663)
FAAH: Fatty-acid amide hydrolase 1 (FAAH, Homo sapiens, UniProt O00519)

| Structure (SMILES) | target | assay | conditions | inhibition [%] |
| --- | --- | --- | --- | --- |
| C[C@H](C(=O)N[C@H]1COc2ccccc2[C@@H]1S(C)(=O)=O)c1ccc(F)cc1 | BDKRB1 | cell-free assay | 10 µM | 7 |
| COCc1c(-c2cc3cc(C)cc(OC)c3s2)c2c(N)ncnn2c1CN1CCNC(=O)C1 | Prostaglandin G/H synthase 1 (PTGS1, Homo sapiens, UniProt P23219) | enzyme activity, inhibitor | 10 µM | -15 |
| c1ccc(C(NCCNC(c2ccccc2)c2ccccc2)c2ccccc2)cc1 | BDKRB1 | cell-free assay | 10 µM | -4 |
| O=C(Nc1cccnn1)N1CCN([C@@H]2CCOc3cc(C(F)(F)F)ccc32)CC1 | Gastrin/cholecystokinin type B receptor (CCKBR, Homo sapiens, UniProt P32239) | cell-free assay | 20 µM | -15 |
| COc1ccc(N(C)C(=O)Oc2nsnc2N2CCCCC2)cc1 | FAAH | enzyme activity, inhibitor | 10 µM, cell membranes | 17 |
| COc1ccc(S(=O)(=O)N(CC(=O)NO)CC(C)C)cc1 | Stromelysin-1 (MMP3, Homo sapiens, UniProt P08254) | enzyme activity, inhibitor | 0.1 µM | 80 |
| C#Cc1n[nH]c2c(-c3cn([C@@H](C)c4ccccn4)c(=O)[nH]c3=O)cc(F)cc12 | Receptor-type tyrosine-protein kinase FLT3 (FLT3, Homo sapiens, UniProt P36888) | enzyme activity, inhibitor | 0.1 µM | 6.2 |
| CN(C(=O)Oc1nsnc1N1CCOCC1)C1CCCCCCC1 | FAAH | enzyme activity, inhibitor | 10 µM, cell membranes | 18 |
